Assay outcomes as filed in PubChem.
This excerpt belongs to a sample that is enriched for hits.
UPR XBP1 act: activators of adaptive arm of unfolded protein response (XBP1) | CHO-XBP1 luciferase reporter, IRE1-XBP1 UPR activation, luminescence; percent of tunicamycin response, DMSO as zero | activation, % at 20 µM | 330,000 compounds, 0.33% hits | AID 463104;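 active means versus positive control, 20 µM dose yields 30% or more activation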
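Material: CHO-XBP1 cells stably carrying IRE1-XBP1-driven luciferase reporter / Amount: 1000 cells per well / Compound: 20 µM, 1% DMSO / Times: 6 h treatment, 37 °C / Detection: luciferase luminescence / Measure: % activation of reporter signal versus tunicamycin and DMSO controls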
TLR9-MyD88 inh: inhibitors of human TLR9-MyD88 binding | Q9NR96+Q99836 | CHO BLA complementation TLR9-MyD88, CCF4 FRET ratio | AID 504734 | inhibition, % at 4.98 µM | 340,000 compounds, 0.21% hits;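 active means inhibition above the mean over all tested compounds plus 3 SD, cut at about 21% in these data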
NOD2 RIPK2 PPI: blocks binding of human NOD2 to RIPK2; O43353; CHO BLA complementation NOD2-RIPK2, CCF4 ratio; inhibition, % at 4.98 µM; 360,000 compounds, 0.38% hits; AID 624267; in the data active means inhibition above about 21%
TLR4-MyD88 BLA: TLR4-MyD88 interaction inhibition in cells. inhibition, % at 8.4 µM. 200,000 compounds, 0.18% hits. O00206+Q99836. AID 861. HeLa CL3-4 TLR4/MyD88 BLA complementation, FRET ratio; in the data active means inhibition above about 25%
Target sequence (O00206 whole entry, looked up): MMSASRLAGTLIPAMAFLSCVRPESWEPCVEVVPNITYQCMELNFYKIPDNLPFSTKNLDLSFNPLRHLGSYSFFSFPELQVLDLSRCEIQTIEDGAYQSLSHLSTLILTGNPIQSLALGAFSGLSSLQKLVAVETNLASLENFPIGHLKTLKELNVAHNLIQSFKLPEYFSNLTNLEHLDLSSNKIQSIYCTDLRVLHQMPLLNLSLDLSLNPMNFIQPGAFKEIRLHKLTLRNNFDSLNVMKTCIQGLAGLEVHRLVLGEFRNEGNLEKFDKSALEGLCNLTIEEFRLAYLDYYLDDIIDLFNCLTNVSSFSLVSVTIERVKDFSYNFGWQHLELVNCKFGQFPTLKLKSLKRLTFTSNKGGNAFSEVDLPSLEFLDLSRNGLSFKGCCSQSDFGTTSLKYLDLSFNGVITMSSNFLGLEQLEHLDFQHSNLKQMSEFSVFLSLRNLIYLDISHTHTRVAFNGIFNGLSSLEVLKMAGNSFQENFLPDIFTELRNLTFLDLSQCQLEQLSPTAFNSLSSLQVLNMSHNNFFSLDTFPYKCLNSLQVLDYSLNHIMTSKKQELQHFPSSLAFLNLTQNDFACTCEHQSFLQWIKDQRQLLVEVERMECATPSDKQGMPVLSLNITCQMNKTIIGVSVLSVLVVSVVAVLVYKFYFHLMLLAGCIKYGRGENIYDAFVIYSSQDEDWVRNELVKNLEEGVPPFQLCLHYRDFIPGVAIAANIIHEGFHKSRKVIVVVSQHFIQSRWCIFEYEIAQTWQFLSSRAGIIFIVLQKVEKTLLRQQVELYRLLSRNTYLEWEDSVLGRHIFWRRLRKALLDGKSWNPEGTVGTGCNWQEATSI
Target sequence (Q99836 whole entry, looked up): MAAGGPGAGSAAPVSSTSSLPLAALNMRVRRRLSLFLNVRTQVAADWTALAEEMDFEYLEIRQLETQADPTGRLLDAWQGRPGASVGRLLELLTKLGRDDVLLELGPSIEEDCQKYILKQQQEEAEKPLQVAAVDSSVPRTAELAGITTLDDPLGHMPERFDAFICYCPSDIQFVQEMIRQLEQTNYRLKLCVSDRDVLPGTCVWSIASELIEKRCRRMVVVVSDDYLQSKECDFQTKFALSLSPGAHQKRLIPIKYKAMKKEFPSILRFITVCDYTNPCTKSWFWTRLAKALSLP
UPR CHOP act: apoptotic UPR (CHOP) activation; CHO-CHOP luciferase reporter, luminescence; percent of tunicamycin response over DMSO baseline; activation, % at 10 µM; 330,000 compounds, 0.34% hits; AID 449763;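 active means at 10 µM dose, activation of 40% or more, normalized to positive control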
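Assay system: CHO-CHOP cells, stable luciferase reporter of PERK-eIF2a-CHOP signalling / Buffer or medium: F12 plus 10% serum / Compound dosing: one dose, 10 µM in 0.5% DMSO / Times: 6 h compound treatment, 37 °C / Technique: luciferase luminescence / Read-out: % reporter activation, DMSO baseline versus tunicamycin full activation / Benchmarks: tunicamycin and DMSO controls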
CHOP inh: blocks CHOP induction under ER stress; 220,000 compounds, 3.8% hits; AID 2732; inhibition, % at 10 µM; CHO-K1 CHOP-promoter luciferase, tunicamycin-induced, 15-18 h;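 active means compounds that reduced the stress-induced luciferase reporter signal by more than about 70% of percent inhibition, limit read from the data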
CHOP UPR conf: confirmation of apoptotic unfolded protein response (CHOP) activators; 1,000 compounds, 64% hits; shares compounds with UPR CHOP act; activation, % at 10 µM; CHO-CHOP cells, CHOP-luciferase reporter luminescence; percent of tunicamycin response, DMSO as zero; in the data active means activation above about 33%
XBP1 UPR conf: adaptive UPR (XBP1) activation, confirmed; 1,000 compounds, 63% hits; CHO-XBP1 IRE1-XBP1 luciferase reporter, luminescence; AID 485299; shares compounds with UPR XBP1 act; activation, % at 20 µM;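 active means reporter signal at least 30% of the positive control's activation in two or more of four replicate wells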
TLR9-MyD88 cf: confirmation of human TLR9-MyD88 binding inhibitors; shares compounds with TLR9-MyD88 inh; CHO TLR9/MyD88 BLA complementation, CCF4 FRET ratio; 680 compounds, 51% hits; inhibition, % at 4.98 µM;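 active means mean inhibition across three repeats above about 21% taken from the earlier screen, limit read from the data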;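 further: blue over green emission ratio reports constitutive TLR9 MyD88 association via BLA complementation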
BLA counter-1: counter-screen for TLR9-MyD88 inhibitors: non-selective beta-lactamase inhibitors | inhibition, % at 4.98 µM | CHO-BLA cells, CCF4 FRET ratio, BLA reporter | AID 540251 | shares compounds with TLR9-MyD88 inh | 680 compounds, 7% hits;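 active means mean inhibition above a 50% cutoff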;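 further: counterscreen of TLR9-MyD88 hits on CMV-driven BLA in CHO-K1 cells; higher means less blue over green ratio so more BLA blockade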
TLR9 CHO tox: CHO cell toxicity counter-screen for TLR9-MyD88 inhibitors; shares compounds with TLR9-MyD88 inh; TLR9-MyD88 CHO cells cytotoxicity, luminescence; inhibition, % at 4.98 µM; 680 compounds, 39% hits; AID 588336; in the data active means inhibition above about 11%
NOD2 RIPK2 conf: NOD2-RIPK2 interaction inhibition confirmed; shares compounds with NOD2 RIPK2 PPI; CHO cells, NOD2-RIPK2 BLA complementation, CCF4 FRET; 1,200 compounds, 70% hits; inhibition, % at 4.98 µM; AID 624370;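 active means mean inhibition across replicates above a set limit taken from the earlier primary screen, cut at about 21% in these data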
BLA counter-2: hits BLA reporter in NOD2-RIPK2 inhibitor counterscreen; 1,200 compounds, 57% hits; CHO BLA reporter, CCF4 FRET ratio; inhibition, % at 4.98 µM; shares compounds with NOD2 RIPK2 PPI;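 active means mean inhibition above the low-control mean inhibition plus three low-control SD, cut at about 11% in these data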
Hits are given with their value; . = inactive; / = no result given.

SMILES | UPR XBP1 act | TLR9-MyD88 inh | NOD2 RIPK2 PPI | TLR4-MyD88 BLA | UPR CHOP act | CHOP inh | CHOP UPR conf | NOD2 RIPK2 conf | BLA counter-2 | others
Cc1cc2cc(CNS(=O)(=O)c3ccc4ccccc4c3)ccc2n1C | . | . | . | . | . | . | / | / | /
COc1ccc(-c2cc(-c3c(O)c(OC)c4occc4c3OC)[nH]n2)cc1OC | . | . | . | . | . | . | / | / | /
CCC(Sc1nc2ccsc2c(=O)n1Cc1ccc(C(=O)O)cc1)C(=O)Nc1ccc(Cl)cc1 (configuration not stated) | / | . | . | / | / | / | / | / | /
C[C@@H]1CN([C@H](C)CO)C(=O)CCCn2nncc2CO[C@H]1CN(C)S(=O)(=O)c1ccc2ccccc2c1 | / | . | . | / | / | / | / | / | /
O=C(Nc1ccc(Cc2ccncc2)cc1)c1ccc([N+](=O)[O-])o1 | . | . | 21 | / | 63 | / | 78 | 32 | 16
CNC[C@@H](CC1CCCCC1)NC[C@H](CC(C)C)NCCc1cccc(C(F)(F)F)c1 | . | . | 21 | / | 83 | / | 33 | 28 | .
O=[N+]([O-])c1ccc(Cl)c(-c2ccc(/C=N/c3c(-c4ccco4)nc4ccccn34)o2)c1 | 90 | . | . | . | 74 | . | . | / | / | XBP1 UPR conf=95
COC(=O)c1ccc2nc(C3CCCCC3)c(Cc3ccccc3)n2c1 | / | / | . | / | / | / | / | / | /
O=C(Cc1ccccc1F)Nc1nc(-c2ccc(F)c(F)c2)cs1 | . | . | . | / | . | / | / | / | /
COc1ccc(C(=O)/C=C2/C(=O)Nc3ccccc32)c(OC)c1 | . | . | 31 | / | 109 | / | 114 | 30 | .
O=C(Nc1ccc(S(=O)(=O)N2CCCC2)cc1)c1ccc([N+](=O)[O-])o1 | . | . | 23 | / | 47 | / | 91 | 27 | 21
Cc1ccc(CS(=O)(=O)c2ncc(Cl)c(C(=O)Nc3ccc(OC(F)F)cc3)n2)cc1 | . | 36 | 94 | / | 166 | / | 34 | 80 | 21 | TLR9-MyD88 cf=24;BLA counter-1=.;TLR9 CHO tox=95
Cc1ccc(CS(=O)(=O)c2ncc(Cl)c(C(=O)Nc3nnc(C(C)C)s3)n2)cc1 | . | . | 48 | / | 92 | / | 38 | 45 | 31
CN1C(=O)N(CC(=O)c2ccc3c(c2)OCO3)C(=O)C12CCCCC2 | / | . | . | / | / | / | / | / | /
Cc1cccc(CS(=O)(=O)c2ncc(Cl)c(C(=O)Nc3nnc(C(C)C)s3)n2)c1 | . | . | 41 | / | 105 | / | . | 35 | 28
COc1ccc(C)cc1-n1nnnc1SCc1nc2ccccc2s1 | . | . | . | . | . | . | / | / | /
COc1ccc(C)cc1C(=O)CCC(=O)N1CCN(c2ccccc2F)CC1 | . | . | . | / | . | / | / | / | /
CCN(CC)c1ccc2c(Cl)c(Br)c(=O)oc2c1 | . | 92 | 95 | 91 | 194 | 94 | . | 100 | 96 | TLR9-MyD88 cf=89;BLA counter-1=91;TLR9 CHO tox=52
O=C(CCC(=O)NNc1nc2ccccc2c2nc(-c3ccccc3)nn12)NCCCN1CCOCC1 | . | . | . | . | . | . | / | / | /
CCN1C(=O)CSC1=NC12CC3CC(CC(C3)C1)C2 | . | . | . | . | . | . | / | / | /
Cn1c(=O)c2c(ncn2CC(=O)OCC(=O)Nc2ccc(F)cc2Cl)n(C)c1=O | . | . | . | / | . | / | / | / | /
Oc1c(N=Nc2ccccn2)ccc2ccccc12 | . | 24 | . | . | 276 | 80 | 211 | / | / | TLR9-MyD88 cf=.;BLA counter-1=.;TLR9 CHO tox=99
COC(=O)c1ccc(NC(=O)CN2CCOCC2)cc1 | . | . | . | . | . | . | / | / | /
CC(C)c1ccc2[nH]c(O)c(N=NC(=S)NCCc3ccccc3)c2c1 | . | . | . | . | . | . | / | / | /
Cc1ccccc1NC(=O)c1ccc(N/N=C/c2ccccc2O)c([N+](=O)[O-])c1 | 45 | . | . | . | 48 | . | 71 | / | / | XBP1 UPR conf=71
SMILES | UPR XBP1 act | TLR9-MyD88 inh | NOD2 RIPK2 PPI | TLR4-MyD88 BLA | UPR CHOP act | CHOP inh | CHOP UPR conf | NOD2 RIPK2 conf | BLA counter-2 | others
COc1cc([C@H]2c3[nH]c4ccccc4c3C[C@H]3C(=O)N4[C@@H](c5cc(OC)c(OC)c(OC)c5)c5[nH]c6ccccc6c5C[C@H]4C(=O)N23)cc(OC)c1OC | 153 | . | . | . | 88 | 96 | 109 | / | / | XBP1 UPR conf=118
CCOC(=O)Cc1c(Cl)c2ccccc2[nH]c1=O | . | . | . | . | . | . | / | / | /
CC(C)c1nnc(NC(=O)c2nc(S(=O)(=O)Cc3ccc(F)cc3)ncc2Cl)s1 | . | . | 25 | / | 80 | / | . | 25 | 18
COc1ccc(-n2nc(C#N)c(Cl)cc2=O)cc1 | . | / | 49 | . | 149 | 101 | 73 | 56 | .
O=C(Nc1cccc(N2C(=O)C=CC2=O)c1)c1cccs1 | . | 30 | 22 | / | 124 | / | . | 74 | 12
C#CCn1c(=NC(=O)c2ccc(S(=O)(=O)N3CCc4ccccc4C3)cc2)sc2cc(S(N)(=O)=O)ccc21 | 58 | . | . | . | 82 | 110 | . | / | / | XBP1 UPR conf=83
Clc1ccccc1NN=Cc1ccccn1 | / | . | . | / | / | / | / | / | /
COc1ccc(C(C)C)cc1-c1cc(C(=O)NCc2cccc(C(F)(F)F)c2)[nH]n1 | / | / | . | / | / | / | / | / | /
COc1ccc(OC)c(/C=C/C(=O)N2C(=O)c3cccc(N)c3C2=O)c1 | . | 22 | 21 | . | 53 | 90 | 62 | 39 | 38 | TLR9-MyD88 cf=.;BLA counter-1=.;TLR9 CHO tox=19
CC(=O)Nc1ccccc1C | . | . | . | / | . | / | / | / | /
O=C1C(Cl)=C(NC(=O)c2ccccc2)C(=O)C(Cl)=C1NC(=O)c1ccccc1 | . | . | 54 | / | 86 | / | 50 | 68 | 37
O=C(NCc1ccc2c(c1)OCO2)c1nc(S(=O)(=O)Cc2ccccc2F)ncc1Cl | . | . | 79 | / | 43 | / | . | 55 | 14
CCN(CC)c1ccc(/C=C2\SC(=O)N(C(C)C)C2=O)o1 | . | / | 56 | / | 112 | . | . | . | 10
